High-throughput results (PubChem)
UCH37 DUB inh: inhibitors of human UCH37 deubiquitinase, primary screen, biochemical, Ub-AMC cleavage, fluorescence; Ubiquitin carboxyl-terminal hydrolase isozyme L5 (Homo sapiens), Q9Y5K5; inhibition, % (test concentration not listed); 330,000 tested, 0.33% active; purified proteasome/UCH37;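 active = mean inhibition over replicate wells above about 20%, limit read from the data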;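 note: 0% = compound-free wells with enzyme and 100% = wells lacking proteasome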
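Schedule: 30 min plus 25 min, room temperature / Material: human UCH37 within purified proteasomes / Technique: AMC fluorescence intensity at 355/460 nm / Buffer or medium: pH 7.4 Tris-HCl (50 mM) with ovalbumin, ATP-MgCl2, DTT / Controls: wells without proteasome as full block, compound-free enzyme plus substrate as uninhibited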
PfM18AAP inh-1: PfM18AAP inhibitors, malaria aminopeptidase, primary screen, biochemical, QFRET, recombinant enzyme. inhibition, % at 7.35 µM. AID 1822, 2009. H-Glu-NHMec fluorogenic cleavage. 290,000 tested, 1.2% active. M18 aspartyl aminopeptidase (Plasmodium falciparum 3D7);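 active = inhibition above the campaign mean inhibition over all tested compounds plus 3 SD, cut at about 28% in these data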;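 note: 0% = plate median of test compound wells and 100% = 2 mM ZnCl2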
Rtt109 HAT inh: inhibitors of C. albicans Rtt109/Vps75 HAT, primary screen, biochemical, ThioGlo CoA-SH fluorescence, plate reader; Histone acetyltransferase RTT109 (Candida albicans (strain SC5314 / ATCC MYA-2876)), …; purified Rtt109/Vps75, 4 h; inhibition, % at 34.9 µM; 330,000 tested, 0.16% active; AID 540336, 2011;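 active = inhibition of at least 50% in every replicate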
Target sequence (Q5AAJ8 whole entry, looked up): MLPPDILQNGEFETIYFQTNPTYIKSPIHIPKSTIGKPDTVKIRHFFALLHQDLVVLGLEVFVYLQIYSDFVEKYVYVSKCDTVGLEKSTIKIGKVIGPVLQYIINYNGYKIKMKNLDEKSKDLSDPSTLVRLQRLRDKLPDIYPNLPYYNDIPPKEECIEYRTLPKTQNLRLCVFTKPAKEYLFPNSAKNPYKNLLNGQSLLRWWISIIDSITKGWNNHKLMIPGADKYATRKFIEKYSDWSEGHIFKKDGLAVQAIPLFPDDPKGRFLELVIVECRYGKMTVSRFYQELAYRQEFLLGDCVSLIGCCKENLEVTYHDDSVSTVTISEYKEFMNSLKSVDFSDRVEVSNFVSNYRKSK
ALR inh: inhibitors of human ALR sulfhydryl oxidase, primary screen, biochemical, H2O2 detection, HRP-luminol luminescence, single point. AID 485317, 2010. purified ALR, DTT oxidation. inhibition, % (concentration not given with the values). 290,000 tested, 3.8% active;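 active = mean replicate inhibition above about 79%, with every replicate also reaching it, limit read from the data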
HDAC3 inh: HDAC3 deacetylase inhibitors, primary screen, biochemical, fluorescence, cell-free homogeneous; 320,000 tested, 0.15% active; inhibition, % at 8.3 µM; recombinant HDAC3, fluorogenic peptide/trypsin coupled; Histone deacetylase 3 (Homo sapiens), O15379; in the data active = inhibition above about 26%, passing the limit was not always enough
FAS-TE inh: FAS thioesterase domain inhibitors, primary screen, biochemical, fluorescence intensity, uHTS; recombinant FAS-TE, OMFH fluorogenic substrate, fluorescence endpoint; Fatty acid synthase (Homo sapiens), P49327; inhibition, % at 15 µM; 360,000 tested, 0.67% active;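 active = compounds whose normalised, plate-corrected inhibition of enzyme fluorescence in the single-dose primary screen is 50% or more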;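 note: 0% = DMSO with enzyme and 100% = substrate without enzyme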
PfM18AAP inh-2: PfM18AAP inhibitors, malaria aminopeptidase, confirmation, biochemical, QFRET, recombinant enzyme, triplicate; shares compounds with PfM18AAP inh-1; inhibition, % at 7.35 µM; 2,400 tested, 28% active; AID 2170, 2009; H-Glu-NHMec fluorogenic cleavage;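 active = mean inhibition over replicate wells above the hit cutoff set for the earlier primary screen, cut at about 29% in these data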;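 note: 0% = median of test compound wells and 100% = 2 mM ZnCl2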
CTSL1 counter: cathepsin L1 inhibitors, retest, confirmation, counter-screen for PFM18AAP inhibitor project, biochemical, QFRET, triplicate. shares compounds with PfM18AAP inh-1. purified cathepsin L1, Z-Leu-Arg-MCA fluorescence. inhibition, % at 5.96 µM. 2,400 tested, under 10 active;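 active = average inhibition across replicates above the hit cutoff set in the earlier primary screen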;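 note: 0% = median of test compound wells and 100% = Z-Phe-Ala-diazomethylketone 1 µM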
Starred values were filed as active, the others as inactive; x = not tested or not shown. Most compounds without a hit are left out; they make up all but 4.6% or so of the library.

SMILES	UCH37 DUB inh	PfM18AAP inh-1	Rtt109 HAT inh	ALR inh	HDAC3 inh	FAS-TE inh	PfM18AAP inh-2	CTSL1 counter
COc1cccc(Nc2nc(-c3ccc(O)cc3)cs2)c1	5	43*	5	38	11	14	34*	-1
O=C(Nn1cnnc1)c1csc2ccccc12	1	72*	-3	55	-1	-9	73*	-5
CC1CCN(c2ccc(S(=O)(=O)N3CCC(C)CC3)cc2N)CC1	3	2	2	0	7	22	x	x
COc1cc(OC)c(N(C)S(=O)(=O)c2cccc(C(=O)Nc3nc(C)cs3)c2)cc1Cl	2	x	-2	x	x	31	x	x
C/C(CC(=O)Nc1ccc2ccccc2c1)=N\NC(=O)c1ccc(O)c(O)c1	x	68*	10	99*	2	-4	50*	-2
N/C(=N\S(=O)(=O)c1cccs1)c1ccccc1	2	-1	-16	-4	-1	-4	x	x
Cc1cccc(C(=O)NN=Cc2cc(Br)c(Br)o2)c1	0	x	x	x	x	x	x	x
COc1ccc(N(CC(=O)NN=Cc2cccnc2)S(=O)(=O)c2ccccc2)c(OC)c1	0	x	x	x	x	x	x	x
CCOc1ccc(C=NNC(=O)C(OC)c2ccccc2)cc1 (centres undefined)	6	x	x	x	x	x	x	x
COc1cc(C2Nc3ccc4ncccc4c3C3=C2C(=O)CCC3)cc(OC)c1O (centres undefined)	8	43*	7	x	3	-5	-5	2
Oc1ccc(/C=N/N=C/c2ccc(O)c(O)c2)cc1O	x	81*	2	99*	13	-3	76*	6
Cc1ccc2[nH]c3c(c2c1)CCc1cn[nH]c1-3	-16	33*	27	99*	6	-21	-21	5
CCN(CC)CCn1c2c(c(SCC(=O)Nc3ccc4c(c3)OCCO4)nc1=O)CCCC2	-3	x	8	10	5	-5	x	x
Oc1c(/C=N/c2ncn[nH]2)ccc2ccccc12	x	64*	-3	x	-1	-17	52*	-4
Cc1cc(NC(=O)CSc2nnc(Cc3ccccc3)o2)no1	2	40*	2	-1	0	-6	-35	2
CNC(=S)N(C)N=C1C(=O)N(Cc2c(Cl)cccc2Cl)c2ccccc21	0	x	x	x	x	x	x	x
O=C(NC(=Nc1nc2ccccc2o1)NC(=O)c1ccccc1)c1ccccc1	-51	1	-2	-2	2	-7	x	x
Cc1ccccc1N1CCN(C(=S)c2ccc(-c3cccc([N+](=O)[O-])c3)o2)CC1	9	10	22	-6	-1	22	x	x
O=C(/C=C/c1ccccc1)Nc1ncn[nH]1	6	45*	0	2	-2	-5	48*	-2
C[C@H](NC(=O)c1cc2c(cn1)[nH]c1ccccc12)C(=O)O	x	51*	4	98*	2	-2	27	6
CCOC(=O)N1CCN(C(=O)CS(=O)Cc2nc(-c3ccc(C)cc3)oc2C)CC1 (centres undefined)	0	-7	-10	x	-6	-5	x	x
Cn1cccc1C=NN1CCN(c2ccccn2)CC1	6	x	x	x	x	x	x	x
Cc1ccc(-n2c(O)c(/C=N/n3cnnc3)c3ccccc3c2=O)cc1	-104	71*	20	39	1	-7	64*	-2
CCN(CC)c1ccc(C=NNC(=O)c2c(Cl)c(C)nn2C)cc1	-36	x	x	x	x	x	x	x
O=C(Cc1ccccc1)NN1C(=O)/C(=C/c2ccc(C(=O)O)cc2)SC1=S	9	34*	25	x	15	-5	-27	6
CCN(CC)S(=O)(=O)c1ccc2oc(SCC(=O)NC3CC3)nc2c1	2	32*	0	-12	12	-3	-24	-8
COc1ccc(/C=C2\CCCc3c2nc2ccccc2c3C(=O)O)cc1OC	x	3	x	-22	-7	x	x	x
